High-throughput results: PubChem BioAssay, several laboratories
A selection: hits, their analogues and other compounds. The true share with any hit is near 2%.
T cell HTS: modulators of CD8 T cell-vesicle binding, primary screen, mouse 2C CD8+ T cells, flow cytometry. 330,000 compounds, 0.068% hits. 2C CD8+ T cell-vesicle binding; stronger effect = lower value. response (vesicle binding), % at 7 µM;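 active = response, share of CD8 T cells binding vesicles, and their 90th percentile fluorescence all below set limits, cut at about 80% in these data, passing the limit was not always enough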;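 also: values below 100% mean blocked vesicle binding to the CD8+ T cells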
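Assay system – 2C mouse CD8+ T cells · Also added – QL9-loaded Drosophila micro-vesicles · Timing – Cell–vesicle co-incubation 1.5 h at 37 °C, staining 20 min on ice · Signal – flow cytometry of vesicle-bound cells · Measure – percent CD8+ FL2 mean versus row control · Controls – Peptide-free naked vesicles (low) and QL9 vesicles with 0.7% DMSO vehicle (high)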
Myeloid diff 2: induction of myeloid progenitor differentiation, primary screen, cell-based, flow cytometry, MLPCN library | ER-HoxA9 myeloid progenitors, lysozyme-GFP differentiation | calls only at 10 µM | 360,000 compounds, 1% hits;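 active = normalized GFP-positive differentiation at or above the plate's own cutoff, the solvent-only control mean plus 3 SD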;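 also: cells exposed to compound for four days before flow analysis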
NR2E3 ag-1: NR2E3 agonists in two-hybrid cells, primary screen, cell-based, luminescence, CHO-S, Gal4-NCOR/VP16-NR2E3; Photoreceptor-specific nuclear receptor (Homo sapiens), Q9Y5X4; luciferase; inhibition of corepressor binding, % at 3.98 µM; 360,000 compounds, 0.35% hits;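 active = inhibition above the mean of all tested compounds plus 3 SD, cut at about 70% in these data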;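 also: higher means lower luciferase signal from less NR2E3 corepressor binding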
Target sequence (Q9Y5X4 whole entry, looked up, the tested form may be a part): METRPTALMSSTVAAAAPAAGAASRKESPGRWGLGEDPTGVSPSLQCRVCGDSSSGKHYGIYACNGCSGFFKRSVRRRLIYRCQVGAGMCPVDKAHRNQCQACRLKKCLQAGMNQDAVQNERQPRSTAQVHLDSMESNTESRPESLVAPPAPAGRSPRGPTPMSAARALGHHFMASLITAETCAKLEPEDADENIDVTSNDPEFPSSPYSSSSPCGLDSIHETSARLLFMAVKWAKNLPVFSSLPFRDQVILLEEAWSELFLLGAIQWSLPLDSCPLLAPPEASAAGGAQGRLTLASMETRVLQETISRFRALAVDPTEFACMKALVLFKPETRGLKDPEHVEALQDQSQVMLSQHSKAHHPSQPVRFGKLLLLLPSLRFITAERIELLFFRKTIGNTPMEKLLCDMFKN
NR2E3 ag-2: inhibitors of NR2E3-RetCOR corepressor binding, primary screen, NR2E3 agonist project, biochemical, TR-FRET, GST-NR2E3, biotin-RetCOR. Photoreceptor-specific nuclear receptor (Homo sapiens), Q9Y5X4. 1536-well. inhibition of corepressor binding, % at 4.78 µM. 320,000 compounds, 0.12% hits. AID 2300, 2010;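 active = percent inhibition above the cutoff of mean plus 3 SD of all tested compounds, set per screening campaign, cut at about 20% in these data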
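Material: NR2E3–RetCOR corepressor complex | Quantity: 1.35 nM GST-tagged NR2E3 final | Schedule: 5 h at 4 °C | Replication: Singlicate compound wells | Reagent: RetCOR corepressor, biotinylated, 7 nM | Controls: Biotin wells as high control, 0.6% DMSO wells as low control | Signal: TR-FRET, Eu(K)-anti-GST donor, streptavidin-D2 acceptor, ex 340, em 617/671 nm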
GAA850 FXN act: FXN promoter activators, primary screen, cell-based, luciferase luminescence, HEK293 lucGAA850; HEK293 lucGAA850 FXN promoter luciferase reporter, 24 h; percent of 10 µM SAHA response; activation, % at 6 µM; 360,000 compounds, 0.56% hits; AID 540364, 2011;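 active = activation above the average of all compounds screened plus 3 SD, cutoff fixed separately per campaign, cut at about 7.5% in these data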
Of the large screens only hits and unclear results are named; the others gave an inactive call; ! = not confirmed by another sample.

CC(C)(C)c1ccc(O)c(N=Cc2cc(Br)ccc2O)c1	none
CCN1C(=O)N[C@@H](CCc2ccccc2)[C@@H](C(=O)OC)[C@H]1C	Myeloid diff 2 active
C=CCn1c2ccccc2c(=O)c2cc(C#Cc3ccsc3)ccc21	none (no result: Myeloid diff 2, NR2E3 ag-1, GAA850 FXN act)
COc1cccc(NC(=O)Nc2ccc3nc(C)c(C)nc3c2)c1	T cell HTS 72.8
Cc1cc(/C=C2\SC(=S)N(C)C2=O)c(C)n1-c1ccccc1O	Myeloid diff 2 active
Cc1ccc2c(c1)c1c3n2CCN=C3CCC1	Myeloid diff 2 active
O=C(/C=C/c1ccc([N+](=O)[O-])cc1)Nc1cccc(C(=O)Nc2ccccc2C(=O)O)c1	Myeloid diff 2 active
CC1=C(C(=O)N2CCCCCC2)CC(CC(=O)NCCCCc2ccccc2)C(=O)N1Cc1ccccc1 (stereo not given)	none (no result: T cell HTS, NR2E3 ag-2, GAA850 FXN act)
Cc1ccccc1C(=O)Nc1ccc(N2CCN(C)CC2)nc1	Myeloid diff 2 active
O=S(=O)(c1ccc2c(c1)C(=NO)c1cc(S(=O)(=O)N3CCCCC3)ccc1-2)N1CCCCC1	none
CCN1CCN(c2ccc(S(=O)(=O)N3CCCCC3)cc2NC(=O)/C=C/c2cccc(OC)c2OC)CC1	Myeloid diff 2 active
CN1/C(=C\C=N\NC(=O)c2cccnc2)C(C)(C)c2ccccc21	none
Cc1c(C(=O)NCc2ccc(Cl)c(Cl)c2)sc(=O)n1Cc1ccc(S(=O)(=O)N(C)C)cc1	Myeloid diff 2 inconclusive (no result: T cell HTS, NR2E3 ag-2)
Cc1noc(/C=C/c2ccc(-c3ccccc3Cl)o2)c1[N+](=O)[O-]	Myeloid diff 2 active
CCOC(=O)/C(=C/C=C1\Sc2cc(C)c(C)cc2N1CC)C(C)=O	Myeloid diff 2 active (no result: T cell HTS, NR2E3 ag-2)
O=C(O)CSc1nc2ccc(Br)cc2[nH]1	none (no result: T cell HTS, NR2E3 ag-2)
COc1ccc2c(C=Nc3c(C)n(C)n(-c4ccccc4)c3=O)c(O)n(Cc3ccco3)c(=O)c2c1	Myeloid diff 2 active!
C=C[C@]1(C)C=C2CC[C@H]3[C@@](C)(CCC[C@@]3(C)C(=O)O)[C@@H]2CC1	none (no result: NR2E3 ag-2)
CC(C)Oc1ccc(S(=O)(=O)N2CCOCC2)cc1NC(=O)CSC(=S)N1CCCC1	Myeloid diff 2 active (no result: T cell HTS, NR2E3 ag-2)
O=C(CSc1nnc(-c2cccc(F)c2)o1)N1CCCC1	none
CCOC(=O)c1oc2ccc(S(=O)(=O)Nc3ccc4c(c3)n(C)c(=O)n4C)cc2c1C	NR2E3 ag-1 77.3
CCn1cc(CNC(=O)c2ccc(OC3CCN(Cc4ccccn4)CC3)cc2)cn1	none
CCOC(=O)CSc1nc(COc2ccccc2)nc2ccccc12	T cell HTS 47.2
COc1ccc(C(O)c2nc(-c3cnc4ccccc4c3)cs2)cc1 (stereo not given)	none (no result: T cell HTS, NR2E3 ag-2)
COCC(=O)N(C)C[C@H]1N[C@@](Cc2ccccc2)(C(=O)OC)[C@H]2C(=O)N(Cc3ccccc3)C(=O)[C@@H]12	none (no result: NR2E3 ag-2)
COc1ccc(Cl)cc1Cn1c(C)c(C(=O)N(C)Cc2ccc(F)cc2)sc1=O	none (no result: T cell HTS, NR2E3 ag-2)
Cc1ccc(C(=O)NC(=S)/C=C2\N(C)c3ccccc3C2(C)C)cc1	Myeloid diff 2 active
O=C(CCC(=O)c1cccs1)c1cccs1	Myeloid diff 2 active
CCCSc1nc(N2CCOCC2)c2c(c1C#N)CCCC2	none
O=C(O)C1CCC(Cn2c(SCc3cc(=O)n4cc(Cl)ccc4n3)nc3ccsc3c2=O)CC1 (stereo not given)	T cell HTS 24.9
O=S(=O)(Nc1cccnc1)c1ccc(C2CCCCC2)cc1	NR2E3 ag-1 91.7
CC1=C(C(=O)N(C)C)CC(CC(=O)NCCN2CCOCC2)C(=O)N1Cc1ccc(C(C)(C)C)cc1 (stereo not given)	none (no result: T cell HTS, NR2E3 ag-2)
C=CCNc1ncnc2c1ncn2[C@H]1CN(Cc2ccc(F)cc2)C[C@@H](CO)O1	none (no result: T cell HTS, NR2E3 ag-2)
COC1=CC(C)C2CC3OC(O)CC4C(C)=C(OC)C(=O)C(C2(C)C1=O)C34C (stereo not given)	none (no result: T cell HTS, NR2E3 ag-2)
O=C(O)c1ccc(N2C(=O)/C(=C/c3ccc(-c4ccc([N+](=O)[O-])cc4)o3)C=C2c2ccccc2)cc1	Myeloid diff 2 active
Cc1c(C(=O)NCCN2C(=O)S/C(=C\c3cccnc3)C2=O)cccc1[N+](=O)[O-]	T cell HTS 19
Cc1ccc(S(=O)(=O)N2C[C@H]3N(C(=O)OC(C)C)N(C(=O)OC(C)C)C[C@H](OC(=O)Nc4cccs4)[C@@]3(O)C2)cc1	none (no result: T cell HTS, NR2E3 ag-2)
